According to PMC7657661 (Biochemical Journal, 2020):
Entries after “also recorded” stand apart in the source; their conditions may differ. Where two headings read alike, the source gives them in different places.

Experiments:
NaCT/SLC13A5 [1] = target: T1, NaCT/SLC13A5 (Homo sapiens, UniProt Q86YT5); assay: Na+-coupled [14C]-citrate uptake in HepG2 cells; assay type: cell-based; settings: for effect on Na+-dependent citrate uptake, compound present only during uptake: PF06761281 100 µM, BI01383298 10 µM; for reversibility of inhibition of SLC13A5: preincubation 30 min, then uptake; for maximal inhibition of citrate uptake: inhibitor present only during uptake
Outline: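 HepG2 cells seeded at 4 × 10^5/well and assayed 48 h later. [14C]-citrate uptake measured for 30 min at 37°C in NaCl buffer pH 7.5 (Hepes/Tris), with or without 10 mM LiCl. Inhibitor either co-incubated during uptake, or preincubated 30 min and washed twice before inhibitor-free uptake. Recovery runs: 10 µM for 30 min in buffer or medium, washed, then held 0, 30 or 60 min (buffer) or 0 or 24 h (medium). Na+-free NMDG-Cl uptake subtracted; values protein-normalized (BCA).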

mouse NaCT/Slc13a5 = target: T2, mouse NaCT/Slc13a5 (Mus musculus, UniProt Q67BT3); assay: [14C]-citrate uptake in HEK293FT cells with ectopic expression of mouse Slc13a5; assay type: cell-based
T2 sequence (Q67BT3 1-572): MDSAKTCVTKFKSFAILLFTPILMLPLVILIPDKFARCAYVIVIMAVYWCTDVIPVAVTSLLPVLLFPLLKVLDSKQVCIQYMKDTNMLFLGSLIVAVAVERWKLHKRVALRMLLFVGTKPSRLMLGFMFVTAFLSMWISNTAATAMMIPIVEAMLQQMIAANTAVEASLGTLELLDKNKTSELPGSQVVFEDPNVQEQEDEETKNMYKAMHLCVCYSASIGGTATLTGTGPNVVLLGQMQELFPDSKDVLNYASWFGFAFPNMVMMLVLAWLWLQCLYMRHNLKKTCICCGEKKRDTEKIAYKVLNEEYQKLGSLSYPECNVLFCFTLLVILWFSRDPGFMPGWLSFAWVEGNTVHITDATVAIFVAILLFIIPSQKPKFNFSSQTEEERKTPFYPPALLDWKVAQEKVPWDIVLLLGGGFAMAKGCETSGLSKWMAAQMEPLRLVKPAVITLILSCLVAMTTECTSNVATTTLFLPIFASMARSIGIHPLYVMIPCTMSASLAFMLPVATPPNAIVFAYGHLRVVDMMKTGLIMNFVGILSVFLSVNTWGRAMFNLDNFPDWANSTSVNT
Outline: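 Mouse Slc13a5 was transiently expressed in HEK293FT cells (CMV plasmid, Lipofectamine-3000) and assayed 48 h after transfection in NaCl buffer pH 7.5 without LiCl. Cells got a 30 min preincubation with 10 µM test compound or 100 µM reference NaCT inhibitor, two washes and 0 or 60 min recovery. Then 2 µM [14C]-citrate uptake ran 30 min, or with inhibitor co-present only during uptake. Na+-dependent uptake was normalised to protein.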

human NaCT = settings: cited from earlier work
mouse NaCT = settings: cited from earlier work
NaCT/SLC13A5 [2] = target: T1, NaCT/SLC13A5; assay: [14C]-citrate uptake in HEK293FT cells with ectopic expression of human SLC13A5; assay type: cell-based
Outline: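 Human SLC13A5 (CMV plasmid) was transiently expressed in HEK293FT cells by Lipofectamine-3000, assay 48 h post-transfection. Cells were preincubated 30 min in NaCl buffer (Hepes/Tris, pH 7.5) with the test compound (10 µM or a concentration series), washed twice, then given [14C]-citrate (2 µM) for 30 min at 37 °C without inhibitor. NMDG (Na+-free) uptake was subtracted and values normalised to protein. IC50 came from the dose-response.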

SLC5A8 = target: T3, SLC5A8 (Homo sapiens, UniProt Q8N695); assay: [14C]-nicotinate uptake in HepG2 cells; assay type: cell-based; settings: 10 µM, 30 min preincubation, washed, NaCl buffer pH 7.5
T3 sequence (Q8N695 1-610): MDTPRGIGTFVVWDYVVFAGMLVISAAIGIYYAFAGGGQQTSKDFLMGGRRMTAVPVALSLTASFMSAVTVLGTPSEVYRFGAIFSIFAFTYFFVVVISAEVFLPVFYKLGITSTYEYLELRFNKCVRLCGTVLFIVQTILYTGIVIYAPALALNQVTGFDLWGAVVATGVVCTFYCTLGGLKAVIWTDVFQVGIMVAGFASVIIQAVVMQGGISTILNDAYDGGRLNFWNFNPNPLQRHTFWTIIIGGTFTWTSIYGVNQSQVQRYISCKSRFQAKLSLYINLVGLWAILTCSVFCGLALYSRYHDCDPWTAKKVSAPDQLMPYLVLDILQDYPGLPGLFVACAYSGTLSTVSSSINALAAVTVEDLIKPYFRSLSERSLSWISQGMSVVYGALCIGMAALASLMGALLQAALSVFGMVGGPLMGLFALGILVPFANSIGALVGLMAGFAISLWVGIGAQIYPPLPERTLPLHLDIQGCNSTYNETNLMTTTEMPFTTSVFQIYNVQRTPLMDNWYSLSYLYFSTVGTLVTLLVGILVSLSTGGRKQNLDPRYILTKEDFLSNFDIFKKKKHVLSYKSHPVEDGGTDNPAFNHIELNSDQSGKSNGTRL
Outline: (§1)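 HepG2 cells, 48 h after seeding, were preincubated 30 min with 10 µM test compound and washed; substrate uptake followed without inhibitor. [14C]-nicotinate and [3H]-arginine were run in NaCl buffer pH 7.5, and [3H]-glutamine and [3H]-tryptophan in NMDG buffer pH 7.5, each for 15 min. [14C]-lactate was run in NMDG buffer pH 6 for 3 min. Uptake was normalised to protein and compared with untreated control.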

SLC6A14 = target: T4, SLC6A14 (Homo sapiens, UniProt Q9UN76); assay: [3H]-arginine uptake in HepG2 cells; assay type: cell-based; settings: 10 µM, 30 min preincubation, washed, NaCl buffer pH 7.5
T4 sequence (Q9UN76 1-642): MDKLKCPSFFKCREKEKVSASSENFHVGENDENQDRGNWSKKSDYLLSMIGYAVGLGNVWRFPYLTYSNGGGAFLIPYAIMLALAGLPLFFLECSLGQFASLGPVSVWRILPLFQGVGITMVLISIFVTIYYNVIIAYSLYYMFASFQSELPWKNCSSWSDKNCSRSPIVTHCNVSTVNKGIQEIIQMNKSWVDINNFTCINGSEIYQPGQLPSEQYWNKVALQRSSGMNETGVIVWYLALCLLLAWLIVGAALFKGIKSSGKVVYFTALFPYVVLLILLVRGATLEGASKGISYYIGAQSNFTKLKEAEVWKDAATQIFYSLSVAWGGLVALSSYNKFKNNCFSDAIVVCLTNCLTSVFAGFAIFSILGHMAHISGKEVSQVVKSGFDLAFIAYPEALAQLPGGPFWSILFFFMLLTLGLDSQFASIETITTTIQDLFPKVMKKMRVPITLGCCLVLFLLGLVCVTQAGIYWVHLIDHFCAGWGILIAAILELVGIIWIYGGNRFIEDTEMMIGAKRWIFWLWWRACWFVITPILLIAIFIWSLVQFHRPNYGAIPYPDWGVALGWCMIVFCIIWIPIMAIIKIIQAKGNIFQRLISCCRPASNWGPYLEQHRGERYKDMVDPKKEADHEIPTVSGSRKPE
Outline: as §1

SLC7A5 = SLC7A5 (Homo sapiens, UniProt Q01650); assay: [3H]-glutamine and [3H]-tryptophan uptake in HepG2 cells; assay type: cell-based; settings: 10 µM, 30 min preincubation, washed, NMDG buffer pH 7.5
Outline: as §1

MCTs = assay: [14C]-lactate uptake in HepG2 cells; assay type: cell-based, human; settings: 10 µM, 30 min preincubation, washed, NMDG pH 6
Outline: as §1

HepG2 cells = assay: Colony formation assay; assay type: cell-based, human; settings: 5 and 10 µM, 10 days, culture medium with 0.5 mM citrate
Outline: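 HepG2 cells were seeded at 5000 per well in six-well plates and grown for 10 days in normal medium supplemented with 0.5 mM citrate. The medium held 0.1% DMSO alone, or the test compound at 5 or 10 µM plus 0.1% DMSO, and was renewed every other day. Cells were washed in PBS, methanol-fixed and Giemsa-stained. Colonies were photographed, then the stain was extracted and quantified against the no-inhibitor control.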

NaCT = settings: cited from earlier work
[3] = HepG2, 10 µM, 30 min preincubation, washed, NaCl buffer pH 7.5

T1 sequence (Q86YT5 whole entry): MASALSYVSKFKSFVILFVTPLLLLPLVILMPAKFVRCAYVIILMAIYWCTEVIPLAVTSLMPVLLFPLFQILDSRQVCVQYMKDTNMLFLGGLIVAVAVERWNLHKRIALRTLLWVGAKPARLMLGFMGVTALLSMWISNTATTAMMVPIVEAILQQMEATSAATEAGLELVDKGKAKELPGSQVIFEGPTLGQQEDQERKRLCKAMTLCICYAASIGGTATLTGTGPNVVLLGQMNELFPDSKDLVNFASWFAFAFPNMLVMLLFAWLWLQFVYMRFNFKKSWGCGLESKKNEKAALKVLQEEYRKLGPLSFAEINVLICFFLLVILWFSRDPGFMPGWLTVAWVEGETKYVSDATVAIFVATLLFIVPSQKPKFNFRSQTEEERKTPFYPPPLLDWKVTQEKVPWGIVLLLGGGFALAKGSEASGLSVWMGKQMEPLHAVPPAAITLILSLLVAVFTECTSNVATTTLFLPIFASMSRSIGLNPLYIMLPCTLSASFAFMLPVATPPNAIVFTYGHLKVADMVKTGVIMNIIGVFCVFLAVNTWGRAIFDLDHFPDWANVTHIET
Chain of SLC7A5 (Q01650 whole entry): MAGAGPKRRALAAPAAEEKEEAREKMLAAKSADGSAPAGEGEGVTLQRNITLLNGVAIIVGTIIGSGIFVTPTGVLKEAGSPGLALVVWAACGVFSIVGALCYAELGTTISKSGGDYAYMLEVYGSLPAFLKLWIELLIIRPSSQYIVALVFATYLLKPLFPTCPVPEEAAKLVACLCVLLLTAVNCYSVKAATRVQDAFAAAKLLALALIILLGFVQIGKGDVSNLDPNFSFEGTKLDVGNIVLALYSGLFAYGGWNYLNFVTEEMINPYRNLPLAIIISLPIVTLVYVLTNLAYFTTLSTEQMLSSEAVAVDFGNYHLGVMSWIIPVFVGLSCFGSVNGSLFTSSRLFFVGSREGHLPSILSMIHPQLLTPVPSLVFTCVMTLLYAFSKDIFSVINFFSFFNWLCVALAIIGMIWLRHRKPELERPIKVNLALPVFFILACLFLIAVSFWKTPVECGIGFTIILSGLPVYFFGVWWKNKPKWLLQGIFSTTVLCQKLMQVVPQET

COc1ncc(C)cc1CC[C@@](O)(CC(=O)O)C(=O)O [PF06761281, (2R)-2-Hydroxy-2-[2-(2-methoxy-5-methyl-3-pyridinyl)ethyl]succinic acid]
effect on Na+-dependent citrate uptake, compound present only during uptake (NaCT/SLC13A5 [1]; HepG2): inhibited
reversibility of inhibition of SLC13A5 (NaCT/SLC13A5 [1]; washed): at least partly reversible
effect on activity of mouse NaCT/Slc13a5 (mouse NaCT/Slc13a5; 100 µM): able to inhibit
inhibitory potency for mouse NaCT/Slc13a5 compared with human NaCT/SLC13A5 (mouse NaCT/Slc13a5; 100 µM): greater than for human NaCT/SLC13A5
increase in inhibitor potency over PF-06649298 (human NaCT; optimized derivative): ~4 fold

CC(C)(C)c1ccc(CC[C@@](O)(CC(=O)O)C(=O)O)cc1 [PF-06649298]
IC50 (human NaCT; read-out: IC50 for NaCT-mediated citrate uptake, human NaCT): 0.4 to 10 µM
species selectivity (mouse and human NaCTs) (mouse NaCT): no species selectivity

O=C(NCc1ccc(F)cc1)C1CCN(S(=O)(=O)c2cc(Cl)cc(Cl)c2)CC1 [BI01383298, 1-(3,5-Dichlorophenylsulfonyl)-N-(4-fluorobenzyl)piperidine-4-carboxamide]
preincubation time at which maximal inhibition is evident (NaCT/SLC13A5 [1]; HepG2, 10 µM inhibitor, washed, uptake without inhibitor): 30 min
Citrate (7 µM) uptake (NaCT/SLC13A5 [1]; [3]): 88.2 ± 5.6 pmol/mg of protein/30 min
Citrate (7 µM) uptake, % Control (NaCT/SLC13A5 [1]; [3]): 18 ± 1 % Control
IC50 lower in presence of Li+ than in its absence (NaCT/SLC13A5 [1]; HepG2, 30 min preincubation, inhibitor also present during uptake): 2 fold
inhibitory potency relative to PF06761281 (NaCT/SLC13A5 [1]; HepG2, BI01383298 10 µM vs PF06761281 100 µM): at least 10 times
effect on Na+-dependent citrate uptake, compound present only during uptake (NaCT/SLC13A5 [1]; HepG2): inhibited
maximal inhibition of citrate uptake (NaCT/SLC13A5 [1]; HepG2, absence of Li+): ~60%
maximal inhibition of citrate uptake (NaCT/SLC13A5 [1]; HepG2, presence of Li+): ~60%
increase in inhibitory potency with preincubation (NaCT/SLC13A5 [1]; HepG2, preincubated vs not preincubated, both in absence or presence of Li+): ~10 fold
IC50 (NaCT/SLC13A5 [1]; IC50 for human NaCT (summary), human NaCT, HepG2 and HEK293 cells): ~0.1 µM
type of inhibition of NaCT/SLC13A5 (NaCT/SLC13A5 [1]; kinetic analysis, Eadie–Hofstee plot): non-competitive
reversibility of inhibition of SLC13A5 (NaCT/SLC13A5 [1]; washed): irreversible
IC50 (NaCT/SLC13A5 [2]): 0.171 ± 0.051 µM
effect on human NaCT/SLC13A5 transporter activity (NaCT/SLC13A5 [2]; HEK293FT, 10 µM): complete inhibition
effect on mouse NaCT/Slc13a5 (mouse NaCT/Slc13a5; 10 µM, 30 min preincubation, uptake without inhibitor): not affected; also recorded: not inhibited; also recorded: little or no inhibition
Nicotinate (8 µM) uptake (SLC5A8): 123 ± 4 pmol/mg of protein/15 min
Nicotinate (8 µM) uptake, % Control (SLC5A8): 100 ± 3 % Control
Arginine (5 µM) uptake (SLC6A14): 935 ± 51 pmol/mg of protein/15 min
Arginine (5 µM) uptake, % Control (SLC6A14): 101 ± 5 % Control
Glutamine (5 µM) uptake (SLC7A5): 306 ± 3 pmol/mg of protein/15 min
Tryptophan (5 µM) uptake (SLC7A5): 76 ± 3 pmol/mg of protein/15 min
Tryptophan (5 µM) uptake, % Control (SLC7A5): 95 ± 3 % Control
Lactate (3 µM) uptake (MCTs): 137 ± 7 pmol/mg of protein/3 min
Lactate (3 µM) uptake, % Control (MCTs): 97 ± 5 % Control
effect on HepG2 cell proliferation (HepG2 cells): decreased cell proliferation; also recorded: robust inhibition of cell proliferation; also recorded: does block the proliferation
IC50 (human NaCT; read-out: IC50 for human NaCT, ref Structural Genomics Consortium): 0.025 to 0.06 µM
effect on mouse NaCT (mouse NaCT; ref Structural Genomics Consortium): no effect

O=C(O)CC(O)(CC(=O)O)C(=O)O [citrate]
lower affinity of human NaCT for citrate than mouse NaCT (human NaCT; kinetic experiments under identical conditions): at least 30 fold

CN(C)C(=N)N=C(N)N [metformin]
effect on expression of NaCT in HepG2 cells (NaCT): suppresses the expression of NaCT
